Results on two molecules are retold here after paper PMC7864382 (Clinical cancer research : an official journal of the …, 2020).

Each structure is given as a SMILES string. “And” between values parts separate entries of the source, which are not always exact repeats. Identical values can stand only once. Like-named read-outs stand apart in the source and are kept apart here.

Data set [1] deals with pS6RP, p4EBP1, survivin in MDA-MB-468 and HCC1937 cells. In words: Immunoblotting of mTOR pathway effectors and survivin. Format: cell-based, Human. To be noted: immunoblot, 50 nmol/L at 24 hours, 100 nmol/L at 72 hours; for pS6RP (mTOR pathway effector) level: alisertib-sensitive and -resistant TNBC cell lines. In outline:
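Cells were seeded in 6-well plates for 24 h, then exposed to test compounds at 50 nmol/L for 24 h or 100 nmol/L for 72 h, alone or combined. Cells were harvested with trypsin/EDTA and lysed. 50 µg protein was run on 4–12% Bis-Tris gels and transferred to nitrocellulose. Primary antibodies (S6RP, pS6RP, 4EBP1, p4EBP1, survivin, α-tubulin) were used at 1:1,000 overnight, with DyLight secondaries and infrared imaging.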

The next data set concerns CAL51 FUCCI cells. In words: FUCCI cell-cycle analysis and relative growth. The settings on record: 100 nmol/L each, 0 to 96 hours. The data set is classed as cell-based, Human. Put shortly:
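CAL51 cells transduced with the FUCCI biosensor (G1 red, S/G2–M green) were plated and treated with each test compound at 100 nmol/L, alone or combined. Live-cell fluorescence microscopy in an environmentally controlled chamber ran from 0 to 96 h. Relative growth came from time-lapse image growth curves. Combination was compared with single agents at 72 and 96 h.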

In data set [2] the test system is CU_TNBC_004 PDX model. In words: Tumor growth inhibition in TNBC PDX model CU_TNBC_004. Format: in vivo, mouse. To be noted: CU_TNBC_004 (alisertib-resistant); TAK-228 0.5 mg/kg daily, alisertib 30 mg/kg daily, p.o.; vs vehicle. In outline: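 Tumor sections were implanted subcutaneously into both flanks by 12-gauge trocar. At an average of 150–300 mm³, mice were randomized to four arms: vehicle, 0.5 mg/kg daily, 30 mg/kg daily, or both combined, all by oral gavage. Caliper measurements and body weights were taken twice weekly; volume = length × width² × 0.52. TGI = [1 − (mean final treated volume/mean final vehicle volume)] × 100.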

For a further data set, the system named is CU_TNBC_007 PDX model. In words: Tumor growth inhibition in TNBC PDX model CU_TNBC_007. Format: in vivo, mouse. To be noted: TAK-228 0.5 mg/kg daily, alisertib 30 mg/kg daily, vs vehicle. Put shortly:
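PDX tumor sections were implanted subcutaneously via 12-gauge trocar into both flanks. At a mean of 150–300 mm³ mice were randomized to four arms: vehicle, 0.5 mg/kg daily, 30 mg/kg daily, or combination, all given by oral gavage. Calipers were read twice weekly and volume = length × width² × 0.52. TGI = [1 − (mean final treated volume / mean final vehicle volume)] × 100.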

Data set [3] concerns CU_TNBC_004 PDX model. The data set can be described thus: SA-β-gal staining and H&E of PDX tumors. The data set is classed as in vivo, mouse. Put shortly:
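PDX tumors were grown subcutaneously in both flanks. At 150–300 mm³ mice were randomized to vehicle, 0.5 mg/kg daily, 30 mg/kg daily, or combination by oral gavage. Tumors were OCT-embedded, frozen in liquid nitrogen, and cryosectioned. Slides were fixed and stained for SA-β-gal activity at pH 6.0. Matched H&E slides were reviewed by a pathologist to confirm tumor cells. Images were taken at 40×.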

Data set [4] concerns CU_TNBC_004 PDX model. The data set can be described thus: Immunofluorescence. The data set is classed as in vivo, mouse. To be noted: CU_TNBC_004 tumors. Put shortly:
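PDX tumor pieces were implanted subcutaneously by trocar into both flanks. At 150–300 mm³ mice were randomized to vehicle, 0.5 mg/kg daily, 30 mg/kg daily, or combination, all by oral gavage. Frozen OCT tumor sections were fixed and blocked (1% BSA/PBS, 1 h, 37°C), then stained with BAX and DR5 primaries and Alexa Fluor 488/555 secondaries (1 h, 37°C). DAPI counterstain was followed by confocal imaging at 60×.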

Data set [5] in a line: Phase I trial pharmacokinetics in human plasma. The data set is classed as in vivo.
For data set [6], the system named is patients with advanced solid tumors.
The next data set concerns TNBC patients. The settings on record: alisertib monotherapy, 14 TNBC patients, phase II trial; cited from earlier work.
Data set [7] deals with patients with ER+/HER2− metastatic breast cancer. To be noted: cited from earlier work.
For data set [8] the following is noted: human; ref earlier clinical trials; cited from earlier work.
[9] abbreviates: human, plasma, oral, 1 mg, TAK-228 combo dose with alisertib, 1 mg cohort.
Setting [10] is: human, plasma, oral, 1 mg, TAK-228 run-in dose (single agent), 1 mg cohort.
Where [11] appears, read: human, plasma, oral, 3 mg, TAK-228 run-in dose (single agent), 3 mg cohort.
Where [12] appears, read: single-agent alisertib, standard dosing schedule.

On to `CC(C)n1nc(-c2ccc3oc(N)nc3c2)c2c(N)ncnc21` [TAK-228], for which the p4EBP1 level result in [1] is recorded as “decrease”. Further, the “survivin (antiapoptotic protein) level” value in data set [1] is listed as “decrease”. Moreover, the “pS6RP (mTOR pathway effector) level” value in [1] was “decrease”. The “Cell-cycle status (FUCCI)” value with CAL51 FUCCI cells was “continued progression through the cell cycle”. Besides, the TGI is 54.47% and 54.5% in the data set on CU_TNBC_004 PDX model [2]; 30.73% and 30.7% in the data set on CU_TNBC_007 PDX model. The “Senescent cells by SA-β-gal staining” value in the data set on CU_TNBC_004 PDX model [3] is given as “not observed”. Further, the “cytoplasmic BAX” value in the data set on CU_TNBC_004 PDX model [4] is “increase”. Also, the half-life in data set [5] (TAK-228 combo dose with alisertib, 2 mg cohort) is 6.0 ± 2.1 h. Moreover, the values for the AUC in [5] (setting [9]), in data set [5] (setting [10]) and in data set [5] (setting [11]) were 47.4 ± 13.8 ng·h/mL, 46.7 ± 13.1 ng·h/mL and 154 ± 110 ng·h/mL, respectively. The Cmax worked out at 8.6 ± 4.2 ng/mL in data set [5] (setting [9]); 7.7 ± 2.6 ng/mL in data set [5] (setting [10]); 24.7 ± 13.6 ng/mL in [5] (human, plasma, oral, 2 mg, TAK-228 combo dose with alisertib, 2 mg cohort); 24.2 ± 8.8 ng/mL in data set [5] (human, plasma, oral, 2 mg, TAK-228 run-in dose (single agent), 2 mg cohort); 25.7 ± 9.4 ng/mL in data set [5] (setting [11]). In addition, the Tmax in data set [5] (human, plasma, oral, 3 mg, Tmax, TAK-228 run-in dose (single agent), 3 mg cohort) came to 1.3 ± 1.1 h. Also, the “Patients with adverse effects at least possibly related to the drug” value in [6] (18 patients, combination treatment) is 72%. Moreover, in [6] (attribution to TAK-228 alone, alisertib alone or both drugs), the “Most common toxicities attributed to the drug(s)” value was “Rash”. For the same molecule, in data set [6] (combination treatment, all dose levels), the “Dose reduction of the drug required” value was 3 patients. Besides, in data set [6] (daily, continuous dosing, oral), the “MTD / RP2D of TAK-228 in combination with alisertib” value worked out at 2 mg.
Take `COc1cc(Nc2ncc3c(n2)-c2ccc(Cl)cc2C(c2c(F)cccc2OC)=NC3)ccc1C(=O)O` [alisertib]: in [1], the “survivin (antiapoptotic protein) level” value was “increase” and the “pS6RP (mTOR pathway effector) level” value is “increase”. Besides, the “Cell-cycle status (FUCCI)” value in the data set on CAL51 FUCCI cells is “continued progression through the cell cycle”. Also, the TGI with CU_TNBC_004 PDX model [2] is 35.09% and 35.1%. In addition, the inhibition of tumour growth (TGI) in the data set with CU_TNBC_007 PDX model is 51.74% and 51.7%. Also, in the data set with CU_TNBC_004 PDX model [3], the “Senescent cells by SA-β-gal staining” value is on record as “scattered senescent cells”. For the same molecule, in [6] (b.i.d. days 1 to 7 of a 21-day cycle, oral), the “MTD / RP2D of alisertib in combination with TAK-228” value came out at 30 mg. The “Most common toxicities attributed to the drug(s)” value in [6] (in vivo) is “neutropenia and fatigue”. For the same molecule, the median progression-free survival in the data set on TNBC patients is 1.5 months. Further, the “grade ≥3 neutropenia or stomatitis” value in data set [7] (intermittent alisertib schedule in combination with fulvestrant) was “no grade ≥3 neutropenia or stomatitis”. In [7] (setting [12]), the “grade 3 to 4 neutropenia” value is 57% and the “grade 3 to 4 stomatitis” value is 15%. Moreover, the half-life result in data set [8] was “approximately 20 hours”.
